Data on three molecules can be found in publication PMC4100979 (Chembiochem : a European journal of chemical biology, 2013).

Test [1] concerns GLP-1R and SUR1 on βTC3 cells. In words: Competition of 15 nM Eu-GLP-1/Glb 10 by unlabelled monomers in live βTC3 cells. The note with it: 1.6 nM monomer vs 15 nM Eu-GLP-1/Glb 10, 1 hr, Figure 3. Type of test: binding. The method in brief: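 βTC3 cells, ~70,000/well, grown 3 days. They were exposed for 1 h to 15 nM Eu-labelled bivalent ligand with 4.1 fM or 1.6 nM unlabelled GLP-1 or Glb, in RPMI binding medium (1 mM 1,10-phenanthroline, 200 mg/L bacitracin, 0.5 mg/L leupeptin, 0.2% BSA). Non-specific binding was not measured. Cells were washed three times, then given enhancement solution for ≥30 min at 37°C. Eu time-resolved fluorescence was read at 340/615 nm. Quadruplicates unless noted.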

The next test concerns the target T1, GLP-1R on βTC3 cells (Mus musculus, UniProt O35659).
T1 sequence (O35659 22-463): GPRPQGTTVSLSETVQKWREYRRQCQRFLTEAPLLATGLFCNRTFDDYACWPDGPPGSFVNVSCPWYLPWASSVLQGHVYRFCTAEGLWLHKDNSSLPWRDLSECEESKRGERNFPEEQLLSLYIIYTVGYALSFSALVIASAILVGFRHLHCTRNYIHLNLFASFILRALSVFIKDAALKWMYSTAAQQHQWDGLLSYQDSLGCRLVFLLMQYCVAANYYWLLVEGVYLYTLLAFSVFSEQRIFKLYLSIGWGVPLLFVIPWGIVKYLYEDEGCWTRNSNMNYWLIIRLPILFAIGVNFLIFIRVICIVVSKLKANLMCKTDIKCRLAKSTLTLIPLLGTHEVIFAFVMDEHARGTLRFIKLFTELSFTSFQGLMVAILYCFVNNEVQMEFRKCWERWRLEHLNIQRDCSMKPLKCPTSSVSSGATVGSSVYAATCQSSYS
Kind of test: Saturation binding of bivalent Eu-labelled ligand in presence of unlabelled Glb. Conditions: 300 nM Glb, below 35 nM Eu-ligand.

A further test concerns INS 832/3 cells. In words: Insulin secretion. Type of test: cell-based, rat. Conditions: 20 mM glucose vs 1 mM glucose, 2 hour incubation; p<0.05. The method in brief:
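INS 832/3 cells were seeded at 500,000/well and grown 72 h. They were rinsed in HBSS with 1 mM glucose, then held 2 h in the same. Medium was replaced with the test glucose level (1 or 20 mM) ± secretagogues for 2 h. Secreted insulin was measured by rat insulin ELISA (ng/ml) and expressed as % of the mean 1 mM glucose secretion within each experiment.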

“Also recorded” adds a separate entry of the source.

For “GLP-1: unlabelled GLP-1 monomer used as competitor”, the “effect of unlabelled monomer on bivalent binding” value in test [1] was “bivalent binding is lost”.
As to `COc1ccc(Cl)cc1C(=O)NCCc1ccc(S(=O)(=O)NC(=O)NC2CCCCC2)cc1` [Glb, glibenclamide], the “effect of unlabelled monomer on bivalent binding” value in test [1] is on record as “bivalent binding is lost”. In addition, the “effect of unlabelled Glb on high affinity binding of Eu-GLP-1/Glb 10” value on GLP-1R on βTC3 cells is “blocks high affinity binding; also recorded: blocked the high affinity binding”.
As for `OC[C@H]1OC(O)[C@H](O)[C@@H](O)[C@@H]1O` (stereo partly shown) [glucose], the “induction of insulin secretion by glucose” value in the test on INS 832/3 cells was ~ 4 fold.
